Our source for the viability values is PubChem BioAssay.

By viability is commonly meant a read-out of living cells in per cent, often relative to untreated cells.

Each structure is given as a SMILES string. The source made the active and inactive calls.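 The calls were made as follows, unless noted: active = viability at or below 30% in both replicate assays; inconclusive = viability at or below 30% in just one of the two assays; inactive = the rest.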

One assay is described as follows: reduced viability of SK-BR-3 breast cancer cells – cell-based, 24 h, human, pilot screen (AID 572;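 active = viability at or below 10% of carrier control in both of two separate runs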;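 also: compound exposure lasted between 18 and 24 h rather than exactly 24 h; 100% = carrier-treated control wells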). As to conditions: SK-BR-3 viability, CellTiter-Glo luminescence, at 10 µM, active compounds read low. (Cellular ATP, detected with luciferase, serves as a proxy for viable cell number.)
As to `CCOc1cc(C(=O)Nc2c3c(nn2C(C)(C)C)CS(=O)C3)cc(OCC)c1OCC` (stereo not drawn), the viability is 103% (inactive).

On to `CC(=O)Nc1ccc(N=Cc2nc(-c3ccc(C)cc3)oc2O)cc1`, for which the viability is 102% (inactive).

For the compound `N#CC1=C(N)N2C(=C(C#N)C13CCCCC3)SC1CCCCC12O` (stereo not drawn), the viability was 72% (inactive).

`O=S(=O)(c1ccc(Br)s1)N1CCN(c2ccccc2)CC1`: the viability was 90% (inactive).

Regarding `c1coc(-c2nnc(-c3cccs3)o2)c1`, the viability is 106% (inactive).

As for `CN1[C@@H]2CC(OC(=O)[C@H](CO)c3ccccc3)C[C@H]1[C@@H]1O[C@@H]12` (stereo partly drawn), the viability is 104% (inactive).

As for `CCCN1CCN(C(=O)Cn2cccc2C(=O)c2ccccc2)CC1`, the viability is 84% (inactive).

For `CC(CCc1ccccc1)NCC(O)c1ccc(O)c(C(N)=O)c1` (stereo not drawn), the viability was 94% (inactive).

In the case of `Cc1nc2c(-c3ccccc3)c(C)[nH]n2c(=O)c1Cl`, the viability was 93% (inactive).

Regarding `CCCC(=O)n1nc(-c2ccc(OC)cc2)nc1N`, the viability is 101% (inactive).

As to `O=C(C1CCN(C2CC(=O)N(c3ccc(F)cc3)C2=O)CC1)N1CCOCC1` (stereo not drawn), the viability is 106% (inactive).

As to `O=C(NCc1cccs1)C1CC(=O)N(C2CCCC2)C1` (stereo not drawn), the viability was 87% (inactive).

On to `CCC(C)NCC(O)COCc1ccc(Cl)cc1` (stereo not drawn), for which the viability is 89% (inactive).

As to `CSc1c(CC(=O)NCCO)n(C)c2ccccc12`, the viability is 108% (inactive).

Turning to `O=C(O)c1ccc(COc2c(F)c(F)c(F)c(F)c2F)o1`, the viability is 78% (inactive).

As for `CSc1ncc(Cl)c(C(=O)Nc2ccc(S(=O)(=O)N3CCOCC3)cc2)n1`, the viability is 85% (inactive).

On to `S=C(c1ccc(N2CCOCC2)cc1)N1CCCCC1`, for which the viability is 103% (inactive).

With `CCOC(=O)C1CCN(c2cc(C)nc3cc(-c4cccc(F)c4)nn23)CC1`, the viability was 86% (inactive).

Turning to `O=S(=O)(Nc1nc2ccccc2nc1NCc1ccco1)c1cccs1`, the viability is 91% (inactive).

Turning to `OC(CCCN1CCC(O)(c2ccc(Cl)cc2)CC1)c1ccc(F)cc1` (stereo not drawn), the viability was 89% (inactive).

Consider `C=CCN1C(=O)C2(/C(=C(\O)c3ccc4c(c3)OCCO4)C(=O)C(=O)N2CCCOC)c2ccccc21` (stereo not drawn), for which the viability was 109% (inactive).

Turning to `Cc1ccc2c(c1)N(CC(=O)N1CCCCC1c1cccnc1)C(=O)CO2` (stereo not drawn), the viability is 106% (inactive).

Turning to `O=C(CSc1n[nH]c(=O)[nH]c1=O)c1ccccc1`, the viability is 110% (inactive).

For the compound `O=[N+]([O-])c1cccc2cn[nH]c12`, the viability is 113% (inactive).

The next assay in a line: HUVEC growth inhibition – cell-based, human, primary screen (AID 575).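 Also: 100% = median of untreated cell wells with 0.1% DMSO on each plate.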 Particulars: HUVEC proliferation, CellTiter-Glo luminescence, 72 h; at 10 µM; active compounds read low. An outline of the steps:
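Material: primary human umbilical vein endothelial cells / Schedule: 72 h exposure, 37 °C, 5% CO2, 30 min RT equilibration / Signal: ATP-based CellTiter-Glo luminescent read / Read-out basis: percent of median DMSO-control luminescence / Control set: 32 DMSO-only cell-control wells (high), 32 MePR drug-control wells (low) per plate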
For `O=C(NCC(F)(F)F)Nc1cccnc1`, the viability was 92.8% (inactive).

Regarding `CC(=O)Nc1ccc(S(=O)(=O)N2CCN(c3cc(C)nc4ccccc34)CC2)cc1`, the viability was 96.7% (inactive).

Consider `CCc1nnc(NC(=O)CSc2nnc(-c3ccccc3OC)n2-c2ccccc2)s1`, for which the viability is 108% (inactive).

`CCOc1ccc(CCNc2nc3c(c(=O)n(C)c(=O)n3C)n2CC)cc1OCC`: the viability is 101% (inactive).

`Cn1c(=O)c2c(nc(NCCNC(=O)c3ccco3)n2Cc2ccccc2Cl)n(C)c1=O`: the viability is 112% (inactive).

For `Cc1ccc2cc(C(c3nnnn3C3CCCC3)N3CCN(c4ccc(F)cc4)CC3)c(=O)[nH]c2c1` (stereo not drawn), the viability was 101% (inactive).

Consider `Cc1ccc(OCC2Cn3c(nc4c3c(=O)n(C)c(=O)n4C)O2)cc1` (stereo not drawn), for which the viability was 96% (inactive).

As for `Cc1c(C(=O)N2CCN(c3ccccc3)CC2)sc2ncnc(N3CCN(c4ccccc4)CC3)c12`, the viability was 82.5% (inactive).

On to `COc1cccc(-c2nnc(SCC(N)=O)n2-c2ccc(Cl)cc2)c1`, for which the viability was 103% (inactive).

As for `CC1=C(C(=O)N2CCOCC2)C(c2ccccc2F)C2=C(CCCC2=O)N1` (stereo not drawn), the viability is 104% (inactive).

In the case of `C/C=C(\C)c1nnc(NC(=O)OCC)s1`, the viability is 117% (inactive).

On to `C[C@H](CCC(=O)O)[C@H]1CC[C@H]2[C@@H]3C(=O)C[C@@H]4CC(=O)CC[C@]4(C)[C@H]3CC(=O)[C@]12C`, for which the viability was 88.9% (inactive).

Regarding `Cc1ccc2c(c1)nnn2C1CCN(C(=O)NC23CC4CC(CC(C4)C2)C3)CC1`, the viability was 102% (inactive).

Regarding `CN(C)C(CNC(=O)Nc1cccc(Cl)c1)c1cccnc1` (stereo not drawn), the viability was 96.6% (inactive).

As for `FC(F)Oc1cccc2cccnc12`, the viability is 111% (inactive).

In the case of `CCOc1cc(C(=O)Nc2c3c(nn2C(C)(C)C)CS(=O)C3)cc(OCC)c1OCC` (stereo not drawn), the viability was 96.7% (inactive).

For the compound `CC(=O)Nc1ccc(N=Cc2nc(-c3ccc(C)cc3)oc2O)cc1`, the viability was 96.2% (inactive).

With `N#CC1=C(N)N2C(=C(C#N)C13CCCCC3)SC1CCCCC12O` (stereo not drawn), the viability was 88.2% (inactive).

Consider `O=S(=O)(c1ccc(Br)s1)N1CCN(c2ccccc2)CC1`, for which the viability is 96.9% (inactive).

With `c1coc(-c2nnc(-c3cccs3)o2)c1`, the viability was 110% (inactive).

On to `CN1[C@@H]2CC(OC(=O)[C@H](CO)c3ccccc3)C[C@H]1[C@@H]1O[C@@H]12` (stereo partly drawn), for which the viability is 96.7% (inactive).

Consider `CCCN1CCN(C(=O)Cn2cccc2C(=O)c2ccccc2)CC1`, for which the viability was 99.9% (inactive).

In the case of `CC(CCc1ccccc1)NCC(O)c1ccc(O)c(C(N)=O)c1` (stereo not drawn), the viability was 104% (inactive).

As for `Cc1nc2c(-c3ccccc3)c(C)[nH]n2c(=O)c1Cl`, the viability is 72.7% (inactive).

On to `CCCC(=O)n1nc(-c2ccc(OC)cc2)nc1N`, for which the viability was 93.6% (inactive).

Consider `O=C(C1CCN(C2CC(=O)N(c3ccc(F)cc3)C2=O)CC1)N1CCOCC1` (stereo not drawn), for which the viability is 105% (inactive).

For `O=C(NCc1cccs1)C1CC(=O)N(C2CCCC2)C1` (stereo not drawn), the viability is 91.1% (inactive).

`CCC(C)NCC(O)COCc1ccc(Cl)cc1` (stereo not drawn): the viability was 101% (inactive).

`CSc1c(CC(=O)NCCO)n(C)c2ccccc12`: the viability was 111% (inactive).

Turning to `O=C(O)c1ccc(COc2c(F)c(F)c(F)c(F)c2F)o1`, the viability was 106% (inactive).

For the compound `CSc1ncc(Cl)c(C(=O)Nc2ccc(S(=O)(=O)N3CCOCC3)cc2)n1`, the viability is 97% (inactive).

With `S=C(c1ccc(N2CCOCC2)cc1)N1CCCCC1`, the viability is 105% (inactive).

Consider `CCOC(=O)C1CCN(c2cc(C)nc3cc(-c4cccc(F)c4)nn23)CC1`, for which the viability is 105% (inactive).

As to `O=S(=O)(Nc1nc2ccccc2nc1NCc1ccco1)c1cccs1`, the viability was 100% (inactive).

With `OC(CCCN1CCC(O)(c2ccc(Cl)cc2)CC1)c1ccc(F)cc1` (stereo not drawn), the viability was 73.1% (inactive).

With `C=CCN1C(=O)C2(/C(=C(\O)c3ccc4c(c3)OCCO4)C(=O)C(=O)N2CCCOC)c2ccccc21` (stereo not drawn), the viability is 96.6% (inactive).

As for `Cc1ccc2c(c1)N(CC(=O)N1CCCCC1c1cccnc1)C(=O)CO2` (stereo not drawn), the viability is 99.8% (inactive).

For `O=C(CSc1n[nH]c(=O)[nH]c1=O)c1ccccc1`, the viability is 105% (inactive).

`O=[N+]([O-])c1cccc2cn[nH]c12`: the viability is 88.6% (inactive).
